Results from PubChem BioAssay.
Results filed as inconclusive are left out. Activity calls are given as the source filed them.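 How the source made its calls, unless noted: active means viability increase at or above a cutoff of the median across tested compounds plus 3 SD (cut at about 8.5% in these data, passing the limit was not always enough); inconclusive means some gains above the cutoff, reason not given; inactive means the rest.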

Key:
[1] = OD615 S. cerevisiae growth inhibition, permissive medium, pilot counter-assay, permissive growth control for S. cerevisiae lifespan shortening project (AID 705;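 active means growth inhibition above 25% in both replicates, a cutoff set 3 SD above the mean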); conditions: OD615, 24 h, at 10 µM, active compounds read high
Summary of the method: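 Material: engineered DeaD yeast; compound dosing: one dose 10 µM, DMSO 0.25% final; measure: yeast growth inhibition indicated by reduced 24 h OD615; detection: OD615 turbidity read; incubation: cells pre-grown 4 h, then 24 h compound exposure, 30 °C humidified; medium: permissive synthetic complete medium with raffinose and galactose carbon sources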

[2] = Restrictive medium S. cerevisiae growth inhibition, OD615, pilot screen of yeast lifespan reduction project, restrictive growth control (AID 706;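 active means growth inhibition above a set limit, 3 SD over mean compound inhibition, in both replicates, cut at about 43% in these data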;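 further: modified DeaD lifespan yeast strain shifted to restrictive glucose medium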); conditions: OD615, 48 h, at 10 µM, active compounds read high
Summary of the method: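 material = engineered S. cerevisiae DeaD strain | medium = glucose-based CSMM-D restrictive medium | times = 4 h pre-incubation, 48 h exposure at 30 °C | technique = OD615 absorbance reading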

[3] = viability gain of MRP-1-high H69AR cells under doxorubicin, pilot screen, MRP-1 activator project, CellTiter-Glo, duplicate (AID 807); conditions: H69AR viability with doxorubicin, CellTiter-Glo luminescence; at 10 µM; active compounds read high;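 further: compound pretreatment 18-22 h then 72 h combined with doxorubicin; 0% = doxorubicin alone and 100% = vehicle without doxorubicin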
[4] = growth suppression of beta-catenin knockout HCT116, pilot screen, human colon tumor cells (AID 823;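 active means cell viability at or below a set limit in both duplicate runs, the limit being the all-compound median minus 4 SD, cut at about 23% in these data, passing the limit was not always enough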;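 further: 0% = wells killed by 20 µM Hyamine and 100% = untreated DMSO cell wells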); conditions: CellTiter-Glo, 60 h, at 10 µM, active compounds read low
[5] = growth suppression of PTEN-deleted HCT116, pilot screen, cell-based, HCT116 clonal line, CellTiter-Glo (AID 824;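 active means viability at or below 27.92% in each of two runs, the all-compound median minus 4 SD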;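 further: 0% = 20 µM Hyamine control and 100% = vehicle cell control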); conditions: 60 h, at 10 µM, active compounds read low
[6] = inhibitors of the yeast RAM network, pilot screen, dse1pr::URA3 reporter, 5-FOA selection (AID 869;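 active means inhibition over a set limit, the all-compound mean plus 3 SD, in both replicate runs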;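 further: 0% = DMSO wells with no growth and 100% = 10 µM 1-NA-PP1 with full growth; RAM network block rescues cells from 5-FOA so hits raise OD615 growth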); conditions: S. cerevisiae dse1pr::URA3 5-FOA growth, OD615, 2 d; at 10 µM; active compounds read high; strain carries analog-sensitive mutant Cbk1 kinase
[7] = RAM signaling pathway blockade in yeast – S. cerevisiae, Pdr1DBD-CYC8 efflux-inhibited sensitized strain, primary screen (AID 1298;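 active means RAM network inhibition above 8.4% in each of two replicates, 3 SD over the compound average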;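 further: 0% = DMSO untreated cells without growth and 100% = 10 µM 1-NA-PP1 full growth; higher means more yeast growth rescued from 5-FOA killing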); conditions: S. cerevisiae cbk1-as DSE1-URA3 strain, 5-FOA growth OD615, 2 d; at 50 µM; active compounds read high

CCOC(=O)C1=C(O)/C(=C/N(C)C)N=C1C
inactive: growth inhibition [1] 4.34% | growth inhibition [2] 5.5% | viability increase [3] -0.31% | viability [4] 103% | viability [5] 106% | inhibition [6] 3.19% | RAM network inhibition [7] 0.56%

NC(=O)c1nc(C2CCCCC2)nc2c1[nH]c(=O)n2-c1ccc(F)cc1
inactive: growth inhibition [1] -13.1% | growth inhibition [2] -17.8% | viability increase [3] -3.71% | viability [4] 87.4% | viability [5] 86% | inhibition [6] 1.69% | RAM network inhibition [7] 5.24%

COc1ccc(NC(=O)N(CCC(C)C)C(C)c2ccccn2)c(OC)c1 (stereo not drawn)
inactive: growth inhibition [1] -5% | growth inhibition [2] 7.73% | viability increase [3] -3.52% | viability [4] 79.2% | viability [5] 85.6% | inhibition [6] 1.11% | RAM network inhibition [7] 3.79%

CCCC(=O)Nc1nnc(-c2ccc(Cl)s2)o1
inactive: growth inhibition [1] -6.95% | growth inhibition [2] 2.92% | viability increase [3] -3.1% | viability [4] 95.6% | viability [5] 91.2% | inhibition [6] 1.61% | RAM network inhibition [7] 1.6%

CCOc1cccc(NC(=O)c2ccc(S(=O)(=O)N3CCCC3)cc2)c1
inactive: growth inhibition [1] 0.65% | growth inhibition [2] -11.1% | viability increase [3] -2.68% | viability [4] 87.5% | viability [5] 82.1% | inhibition [6] 0.965% | RAM network inhibition [7] -0.21%

O=C(O)CCSc1nnc(-c2ccccc2)n1-c1ccccc1
active: growth inhibition [2] 50.6%
inactive: growth inhibition [1] 4.3% | viability increase [3] 0.8% | viability [4] 94.4% | viability [5] 98.3% | inhibition [6] 1.48% | RAM network inhibition [7] 0.72%

COc1ccc(-n2c(Cc3cccn3C)nnc2SCC(=O)N2CCCC2)cc1
active: growth inhibition [2] 49.5%
inactive: growth inhibition [1] 11.1% | viability increase [3] -0.77% | viability [4] 96.1% | viability [5] 98.5% | inhibition [6] 0.04% | RAM network inhibition [7] 0.93%

Cc1ccccc1S(=O)(=O)Cc1ccc(C(=O)N2CCN(C3CCCCC3)CC2)o1
inactive: growth inhibition [1] -9.92% | growth inhibition [2] -5.71% | viability increase [3] -1.48% | viability [4] 95.1% | viability [5] 89.6% | inhibition [6] 0.385% | RAM network inhibition [7] 4.62%

O=C(Nc1ccc(S(=O)(=O)N2CCCCCC2)cc1)c1ccc(Br)o1
inactive: growth inhibition [1] -4.67% | growth inhibition [2] 0.21% | viability increase [3] -3.03% | viability [4] 69.6% | viability [5] 59.7% | inhibition [6] 2.62% | RAM network inhibition [7] 5.05%

CC1CCCCN1C(=O)CSCC(=O)Nc1nc(-c2cccs2)cs1 (stereo not drawn)
inactive: growth inhibition [1] 2.07% | growth inhibition [2] -3.92% | viability increase [3] -4.62% | viability [4] 99.2% | viability [5] 94.6% | inhibition [6] 0.505% | RAM network inhibition [7] 1.69%

O=C(Nc1ccncc1)c1ccc2c(c1)OCCO2
inactive: growth inhibition [1] 1.55% | growth inhibition [2] -11.1% | viability increase [3] 0.93% | viability [4] 85.6% | viability [5] 84% | inhibition [6] 1.98% | RAM network inhibition [7] 5.5%

CN(C)S(=O)(=O)c1ccc(C(=O)Nc2nc(-c3cccs3)cs2)cc1
active: viability [5] 20%
inactive: growth inhibition [1] -5.6% | growth inhibition [2] -13.7% | viability increase [3] -1.56% | viability [4] 49.8% | inhibition [6] 4.17% | RAM network inhibition [7] 5.01%

CCC(C)Nc1ncnc2c1cnn2Cc1ccc(Cl)cc1 (stereo not drawn)
inactive: growth inhibition [1] -13.7% | growth inhibition [2] -18.8% | viability increase [3] 6.18% | viability [4] 85.5% | viability [5] 86.7% | inhibition [6] -0.295% | RAM network inhibition [7] 2.14%

O=C(NC1CCCCC1)N1CCCc2ccccc21
inactive: growth inhibition [1] 2.93% | growth inhibition [2] -1.39% | viability increase [3] -4.89% | viability [4] 86.1% | viability [5] 84% | inhibition [6] 0.345% | RAM network inhibition [7] -1.17%

CCCn1c(CCNC(=O)c2cccs2)nc2ccccc21
inactive: growth inhibition [1] -1.19% | growth inhibition [2] 4.79% | viability increase [3] -0.97% | viability [4] 94.9% | viability [5] 91.5% | inhibition [6] 1.37% | RAM network inhibition [7] 4.94%

Cc1oc(-c2ccccc2F)nc1CS(=O)CC(=O)NCc1cccs1 (stereo not drawn)
inactive: growth inhibition [1] -2.83% | growth inhibition [2] 26% | viability increase [3] -2.27% | viability [4] 99.7% | viability [5] 93.4% | inhibition [6] 1.64% | RAM network inhibition [7] 8.65%

CC(C)N(Cc1nc(-c2ccccc2)no1)C(=O)c1ccc(Cl)cc1
inactive: growth inhibition [1] -9.85% | growth inhibition [2] -12% | viability increase [3] 2.12% | viability [4] 80.7% | viability [5] 76.2% | inhibition [6] 3.25% | RAM network inhibition [7] 6.42%

Cc1cccc(NC(=O)CSc2nnc(-c3ccccc3)n2N)c1
inactive: growth inhibition [1] -0.87% | growth inhibition [2] 0.675% | viability increase [3] -1.81% | viability [4] 100% | viability [5] 98.9% | inhibition [6] 1.93% | RAM network inhibition [7] 4.31%

N#CCCN1CCN(S(=O)(=O)c2ccc(S(=O)(=O)N3CCOCC3)cc2)CC1
inactive: growth inhibition [1] -6.47% | growth inhibition [2] 4.95% | viability increase [3] 0.97% | viability [4] 95.2% | viability [5] 98.8% | inhibition [6] -0.88% | RAM network inhibition [7] -2.16%

COc1ccc(CCNC(=O)c2c(O)c3c([nH]c2=O)CCCC3)cc1
inactive: growth inhibition [1] -0.92% | growth inhibition [2] -15.2% | viability increase [3] -0.72% | viability [4] 97.1% | viability [5] 90% | inhibition [6] 1.77% | RAM network inhibition [7] 4.09%

COC(=O)C1CCN(C(=O)c2ccccc2NC(C)=O)CC1
inactive: growth inhibition [1] -12% | growth inhibition [2] -16.4% | viability increase [3] -0.52% | viability [4] 101% | viability [5] 99.6% | inhibition [6] -0.23% | RAM network inhibition [7] 2.21%

COc1ccc(N2C(=O)C3CCCN3C2c2ccc(Cl)cc2)cc1 (stereo not drawn)
inactive: growth inhibition [1] -6.21% | growth inhibition [2] -6.83% | viability increase [3] -2.6% | viability [4] 101% | viability [5] 95.5% | inhibition [6] 1.7% | RAM network inhibition [7] 2.27%

CCOCCCNC(=O)C(c1ccc(Cl)cc1)N1CCN(C(=O)c2ccco2)CC1 (stereo not drawn)
inactive: growth inhibition [1] -19.4% | growth inhibition [2] -17.1% | viability increase [3] -2.12% | viability [4] 101% | viability [5] 96.2% | inhibition [6] 2.34% | RAM network inhibition [7] 5.86%

O=C(O)CC1(Cc2nc(-c3cccs3)no2)CCCC1
inactive: growth inhibition [1] 5.79% | growth inhibition [2] 0.06% | viability increase [3] 0.13% | viability [4] 96.1% | viability [5] 94.6% | inhibition [6] 0.35% | RAM network inhibition [7] -0.58%
